Experimental data: publication PMC11247637 (ACS Medicinal Chemistry Letters, 2024)
Values belong to the molecule of their own block, whether it stands above or below them.

Key:
[1] = target: T1, MUS81-EME1 heterodimer (MUS81 residues 246-551; EME1 residues 246-570) (Homo sapiens, UniProt Q96NY9); test: Surface plasmon resonance; assay type: binding; settings: SPR affinity; for increase in affinity: compared with 5
T1 sequence (Q96NY9 246-551): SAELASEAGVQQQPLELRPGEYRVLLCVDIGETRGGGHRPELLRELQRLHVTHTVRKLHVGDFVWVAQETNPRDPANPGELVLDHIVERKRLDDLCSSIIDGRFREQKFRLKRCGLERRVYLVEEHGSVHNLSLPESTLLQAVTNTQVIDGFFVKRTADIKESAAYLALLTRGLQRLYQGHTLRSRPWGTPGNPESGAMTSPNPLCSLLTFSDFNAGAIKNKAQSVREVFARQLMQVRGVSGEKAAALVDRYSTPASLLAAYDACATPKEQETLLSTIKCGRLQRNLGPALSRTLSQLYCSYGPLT
T1 sequence (Q96AY2 246-570 partner limits assumed): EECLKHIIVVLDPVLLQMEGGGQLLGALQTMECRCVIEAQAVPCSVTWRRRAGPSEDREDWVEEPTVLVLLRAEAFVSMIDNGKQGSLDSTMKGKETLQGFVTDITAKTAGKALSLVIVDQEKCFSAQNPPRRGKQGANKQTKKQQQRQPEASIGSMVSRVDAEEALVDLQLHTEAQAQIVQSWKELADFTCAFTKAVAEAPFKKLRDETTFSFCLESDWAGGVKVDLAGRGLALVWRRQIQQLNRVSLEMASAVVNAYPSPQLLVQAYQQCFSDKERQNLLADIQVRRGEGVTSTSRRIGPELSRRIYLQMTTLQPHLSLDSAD
Procedure, shortened: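 Kd values for binding to MUS81-EME1 were measured by SPR. Affinities are the geometric mean with geometric standard deviation of at least three determinations.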

Full length MUS81-EME1 = target: T2, Full length MUS81-EME1 (Homo sapiens, UniProt Q96NY9); test: MUS81-EME1 biochemical enzyme-inhibition assay; settings: for improvement in biochemical activity (IC50): compared with pyrimidinone 15; for improvement in biochemical activity: compared to 18
T2 sequence (Q96NY9 1-551): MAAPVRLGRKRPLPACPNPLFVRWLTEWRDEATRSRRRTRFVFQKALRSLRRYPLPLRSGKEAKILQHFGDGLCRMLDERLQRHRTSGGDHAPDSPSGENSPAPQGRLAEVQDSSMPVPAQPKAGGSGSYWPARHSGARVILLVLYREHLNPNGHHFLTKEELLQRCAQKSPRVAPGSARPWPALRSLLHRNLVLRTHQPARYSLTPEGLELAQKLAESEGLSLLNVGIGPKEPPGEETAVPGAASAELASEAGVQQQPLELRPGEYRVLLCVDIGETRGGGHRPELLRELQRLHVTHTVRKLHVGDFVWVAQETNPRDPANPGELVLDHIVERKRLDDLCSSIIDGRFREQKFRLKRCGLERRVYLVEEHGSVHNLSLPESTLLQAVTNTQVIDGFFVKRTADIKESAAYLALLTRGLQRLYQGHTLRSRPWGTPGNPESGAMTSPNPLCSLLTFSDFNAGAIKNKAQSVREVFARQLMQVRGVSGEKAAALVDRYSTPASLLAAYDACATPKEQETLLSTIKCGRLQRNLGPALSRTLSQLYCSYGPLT
T2 sequence (Q96AY2 1-570 partner): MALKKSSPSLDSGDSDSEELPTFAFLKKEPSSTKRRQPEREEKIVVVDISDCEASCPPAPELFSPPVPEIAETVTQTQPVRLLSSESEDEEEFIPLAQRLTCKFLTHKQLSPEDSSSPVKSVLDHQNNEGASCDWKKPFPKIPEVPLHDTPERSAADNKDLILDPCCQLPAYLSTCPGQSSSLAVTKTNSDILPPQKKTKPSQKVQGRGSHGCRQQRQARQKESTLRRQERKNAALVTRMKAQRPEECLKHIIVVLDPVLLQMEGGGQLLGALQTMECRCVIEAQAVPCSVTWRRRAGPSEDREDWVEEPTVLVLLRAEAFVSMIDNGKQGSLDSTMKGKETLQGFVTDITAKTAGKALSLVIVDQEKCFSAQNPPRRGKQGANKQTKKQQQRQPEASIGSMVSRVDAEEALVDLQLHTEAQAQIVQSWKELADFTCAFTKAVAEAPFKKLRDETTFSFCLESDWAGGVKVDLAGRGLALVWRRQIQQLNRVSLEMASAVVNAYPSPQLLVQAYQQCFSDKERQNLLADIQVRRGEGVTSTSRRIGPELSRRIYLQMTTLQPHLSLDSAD
Procedure, shortened: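 LE was calculated as 1.37 × pIC50/HAC and LLE as pIC50 − LogD. LogD was measured by shake-flask partition between octanol and water at pH 7.4. IC50 values are the geometric mean ± SEM of at least three determinations.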

[2] = Metabolic stability in rat hepatocytes; assay type: in vitro ADME
Procedure, shortened: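 Intrinsic clearance was measured in rat hepatocyte incubations and expressed as μL/min/1 × 10^6 cells.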

[3] = target: safety panel of 22 common off-targets, comprising enzymes, receptors and ion channels (e.g., COX2, PDEs, INSR, GABA, NMDA, CaV-L); test: Eurofins SafetyScreen panel of 22 common off-targets; assay type: biochemical; settings: read-out: IC50 against safety panel off-targets

SMILES: O=C(O)c1nc(-c2ccccc2)nc(O)c1O [Compound 5]
- increase in potency ([1]; compared with methyl ester 1): ~20 fold

SMILES: Cc1nc(C(=O)O)c(O)c(=O)[nH]1 [Compound 6]
- drop in potency ([1]; compared with acid 5): ~20 fold

SMILES: O=C(O)c1nc(-c2ccc(Cl)cc2)nc(O)c1O [Compound 10]
- increase in affinity [1]: ~2 fold

SMILES: O=C(O)c1nc(-c2ccc(Br)cc2)nc(O)c1O [Compound 11]
- increase in affinity [1]: ~2 fold

SMILES: O=C(O)c1nc(-c2ccc3ccccc3c2)[nH]c(=O)c1O [Compound 12]
- increase in affinity [1]: ~2 fold

SMILES: O=C(O)c1nc(-c2ccc(N3CCNCC3)cc2)[nH]c(=O)c1O [Compound 17]
- improvement in biochemical activity (IC50) (Full length MUS81-EME1): ~2 fold

Second part, led by results:

- improvement in biochemical activity (IC50) (Full length MUS81-EME1): approximately 3 fold
SMILES: O=C(O)c1cn(-c2ccc(-c3ccccc3)cc2)cc(O)c1=O [Compound 18]

- rHep Clint [2]: 11 μL/min/1 × 10^6 cells
- improvement in biochemical activity (Full length MUS81-EME1): approximately 2 fold
SMILES: O=C(O)c1cn(-c2ccc(-c3ccc(C(=O)N4CCNCC4)cc3)cc2)cc(O)c1=O [Compound 23]

- rHep Clint [2]: 10 μL/min/1 × 10^6 cells
- improvement in biochemical activity (Full length MUS81-EME1): approximately 2 fold
SMILES: N#Cc1cc(-c2ccc(C(=O)N3CCNCC3)cc2)ccc1-n1cc(O)c(=O)c(C(=O)O)c1 [Compound 24]
- IC50 [3]: > 100 µM
